Legend:
[1] = target: T1, Retinoic acid receptor RXR-gamma (Homo sapiens, UniProt P48443); assay: Transcriptional activation of Retinoid X receptor RXR gamma; parameters: species or system Cercopithecidae
T1 sequence (P48443 whole entry): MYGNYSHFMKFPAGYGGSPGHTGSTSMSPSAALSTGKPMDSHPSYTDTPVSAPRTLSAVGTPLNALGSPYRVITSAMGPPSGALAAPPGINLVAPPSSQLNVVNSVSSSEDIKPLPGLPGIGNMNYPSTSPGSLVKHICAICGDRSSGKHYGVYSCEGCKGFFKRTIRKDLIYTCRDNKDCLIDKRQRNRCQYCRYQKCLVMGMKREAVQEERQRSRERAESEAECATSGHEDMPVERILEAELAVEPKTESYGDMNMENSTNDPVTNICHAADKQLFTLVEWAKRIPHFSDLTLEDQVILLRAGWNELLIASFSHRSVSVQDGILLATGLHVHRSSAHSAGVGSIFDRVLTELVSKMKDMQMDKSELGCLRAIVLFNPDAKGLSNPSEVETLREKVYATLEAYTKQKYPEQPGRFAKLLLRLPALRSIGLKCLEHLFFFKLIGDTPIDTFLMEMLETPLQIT
Summary of the method: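 CV-1 cells transiently cotransfected with the receptor construct and a reporter gene, with induced transcription measured. Activity is normalized to all-trans RA.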

[2] = target: T2, Retinoic acid receptor gamma (Homo sapiens, UniProt P13631); assay: Transcriptional activation of Retinoic acid receptor RAR gamma;NA=not active; parameters: species or system Cercopithecidae
T2 sequence (P13631 whole entry): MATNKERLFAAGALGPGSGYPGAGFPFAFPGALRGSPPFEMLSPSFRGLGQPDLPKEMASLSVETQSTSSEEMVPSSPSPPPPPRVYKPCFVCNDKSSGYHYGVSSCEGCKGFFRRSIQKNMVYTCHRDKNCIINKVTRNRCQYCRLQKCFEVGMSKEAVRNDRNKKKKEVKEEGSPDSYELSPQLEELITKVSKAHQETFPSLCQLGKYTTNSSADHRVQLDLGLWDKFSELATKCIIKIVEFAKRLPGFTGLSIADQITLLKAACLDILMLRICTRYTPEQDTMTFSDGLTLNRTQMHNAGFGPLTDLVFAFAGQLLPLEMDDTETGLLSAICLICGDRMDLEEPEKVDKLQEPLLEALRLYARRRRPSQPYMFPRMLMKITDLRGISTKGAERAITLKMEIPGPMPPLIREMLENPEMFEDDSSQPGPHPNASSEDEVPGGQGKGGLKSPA
Summary of the method: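 CV-1 cells transiently cotransfected with the receptor construct and a reporter gene, with induced transcription measured. Activity is normalized to all-trans RA. EC50 is the concentration giving 50% of maximal observed response, from a single experiment in triplicate.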

[3] = target: T3, Retinoic acid receptor RXR-beta (Mus musculus, UniProt P28704); assay: Dissociation constant for binding to Retinoid X receptor beta
T3 sequence (P28704 whole entry): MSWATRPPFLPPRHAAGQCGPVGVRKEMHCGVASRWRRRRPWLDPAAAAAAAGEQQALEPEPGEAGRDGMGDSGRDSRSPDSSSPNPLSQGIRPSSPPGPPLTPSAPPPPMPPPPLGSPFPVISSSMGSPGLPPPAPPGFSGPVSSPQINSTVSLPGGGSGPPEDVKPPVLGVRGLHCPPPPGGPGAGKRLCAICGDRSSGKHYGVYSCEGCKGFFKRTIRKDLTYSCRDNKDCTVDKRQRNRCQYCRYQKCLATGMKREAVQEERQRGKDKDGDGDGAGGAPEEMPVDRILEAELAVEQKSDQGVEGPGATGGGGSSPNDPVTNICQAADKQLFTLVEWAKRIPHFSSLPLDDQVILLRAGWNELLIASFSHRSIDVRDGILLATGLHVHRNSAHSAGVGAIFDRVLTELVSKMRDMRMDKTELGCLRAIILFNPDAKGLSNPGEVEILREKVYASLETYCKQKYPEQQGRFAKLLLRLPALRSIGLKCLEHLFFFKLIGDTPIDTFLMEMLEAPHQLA
Summary of the method: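 Competitive binding assay measuring displacement at the RXRβ receptor subtype.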

[4] = target: T4, Retinoic acid receptor beta (Mus musculus, UniProt P22605); assay: Dissociation constant for binding to Retinoic acid receptor beta
T4 sequence (P22605 whole entry): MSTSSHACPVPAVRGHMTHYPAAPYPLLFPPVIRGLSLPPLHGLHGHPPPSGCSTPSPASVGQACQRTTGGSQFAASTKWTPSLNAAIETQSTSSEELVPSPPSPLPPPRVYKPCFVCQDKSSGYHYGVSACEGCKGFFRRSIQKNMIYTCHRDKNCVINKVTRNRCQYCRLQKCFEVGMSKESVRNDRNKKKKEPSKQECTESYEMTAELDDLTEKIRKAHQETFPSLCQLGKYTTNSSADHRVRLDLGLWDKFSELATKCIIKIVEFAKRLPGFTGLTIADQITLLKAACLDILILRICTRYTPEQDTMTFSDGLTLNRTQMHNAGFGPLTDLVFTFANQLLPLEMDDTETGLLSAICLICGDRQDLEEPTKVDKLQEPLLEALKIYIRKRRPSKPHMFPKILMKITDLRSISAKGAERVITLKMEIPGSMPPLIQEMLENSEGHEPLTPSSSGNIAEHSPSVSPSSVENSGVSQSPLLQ
Summary of the method: (§1)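 Competitive binding assays against each receptor subtype, with Kd values taken from competition.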

[5] = target: T5, Retinoic acid receptor alpha (Mus musculus, UniProt P11416); assay: Dissociation constant for binding to Retinoic acid receptor alpha; assay type: single protein; summary of the method: as §1
T5 sequence (P11416 whole entry): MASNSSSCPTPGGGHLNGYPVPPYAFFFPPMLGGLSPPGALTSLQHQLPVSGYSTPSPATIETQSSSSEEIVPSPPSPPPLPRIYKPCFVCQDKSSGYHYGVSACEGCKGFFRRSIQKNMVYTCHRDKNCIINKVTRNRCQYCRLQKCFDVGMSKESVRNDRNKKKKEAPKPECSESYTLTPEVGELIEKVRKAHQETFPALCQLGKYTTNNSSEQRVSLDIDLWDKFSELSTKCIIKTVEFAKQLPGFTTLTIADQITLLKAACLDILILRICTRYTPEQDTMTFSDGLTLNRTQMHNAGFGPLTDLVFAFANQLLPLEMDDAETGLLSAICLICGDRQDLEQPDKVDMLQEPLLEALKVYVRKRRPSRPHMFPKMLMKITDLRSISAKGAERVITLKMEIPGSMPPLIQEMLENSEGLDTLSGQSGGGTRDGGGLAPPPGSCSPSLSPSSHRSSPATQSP

Row | SMILES | EC50 [1] [nM] | EC50 [2] | Kd [3] [nM] | Kd [4] [nM] | Kd [5] [nM]
1 | Cc1cc2c(cc1Sc1ccc(C(=O)O)cn1)C(C)(C)CCC2(C)C | 42 | Not Active | 87 |  | 
2 | Cc1cc2c(cc1S(=O)(=O)c1ccc(C(=O)O)cc1)C(C)(C)CCC2(C)C |  | Not Active |  | > 10000 | > 10000
3 | Cc1cc2c(cc1Sc1ccc(C(=O)O)cc1)C(C)(C)CCC2(C)C | 280 |  |  | > 10000 | > 10000
4 | Cc1cc2c(cc1[S+]([O-])c1ccc(C(=O)O)cc1)C(C)(C)CCC2(C)C (configuration not stated) | 1600 | Not Active | > 10000 | > 10000 | > 10000

Further compounds by falling Kd [4], results first:

Row | EC50 [1] [nM] | EC50 [2] | Kd [3] [nM] | Kd [4] [nM] | Kd [5] [nM] | SMILES
5 |  |  | 3090 | 4240 | 4080 | CC1(C)CCC(C)(C)c2cc(Sc3ccc(C(=O)O)cc3)ccc21
6 | 1900 | Not Active | 1000 | 1000 | 1000 | Cc1cc2c(cc1Sc1ncc(C(=O)O)s1)C(C)(C)CCC2(C)C

Source: ChEMBL document CHEMBL1129630, “Synthesis and structure-activity relationships of retinoid X receptor selective diaryl sulfide analogs of retinoic acid” (J Med Chem, 1996)
